Source: ChEMBL document CHEMBL1154842, “Synthesis, radiolabeling, and biological evaluation of (R)- and (S)-2-amino-3-[(18)F]fluoro-2-methylpropanoic acid (FAMP) and (R)- and (S)-3-[(18)F]fluoro-2-methyl-2-N-(methylamino)propanoic acid (NMeFAMP) as potential PET radioligands for imaging brain tumors” (J Med Chem, 2010)

Experiments:
[1] = Biodistribution in tumor of Fischer 344 rat bearing rat 9L cells at 20 uCi, iv after 30 mins; type: ADME, organism-based, Neoplasm; conditions: in vivo, 0.5 h
Summary of the method: (§1)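 Male Fischer 344 rats (200–250 g) carrying intracranial 9L gliosarcoma (5×10^4 cells implanted stereotactically, 10–12 days growth), under ketamine:xylazine anaesthesia. About 20 μCi tracer in 0.5 mL sterile saline given via tail-vein catheter. Groups of 4–5 were killed by intracardiac KCl at 15 (NMeFAMP only), 30, 60 or 120 min. Tissues were weighed and gamma-counted, decay-corrected, and reported as %ID/g, mean ± SD.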

[2] = Ratio of drug level from tumor to brain of Fischer 344 rat bearing rat 9L cells at 20 uCi, iv after 120 mins; type: ADME, organism-based; conditions: in vivo, 2 h
Blood [3] = assay: Biodistribution in blood of Fischer 344 rat bearing rat 9L cells at 20 uCi, iv after 30 mins; type: ADME, organism-based; conditions: in vivo, 0.5 h; summary of the method: as §1
Blood [4] = assay: Biodistribution in blood of Fischer 344 rat bearing rat 9L cells at 20 uCi, iv after 60 mins; type: ADME, organism-based; conditions: in vivo, 1 h; summary of the method: as §1
Blood [5] = assay: Biodistribution in blood of Fischer 344 rat bearing rat 9L cells at 20 uCi, iv after 120 mins; type: ADME, organism-based; conditions: in vivo, 2 h; summary of the method: as §1
Heart [6] = assay: Biodistribution in heart of Fischer 344 rat bearing rat 9L cells at 20 uCi, iv after 30 mins; type: ADME, organism-based; conditions: in vivo, 0.5 h; summary of the method: as §1
Heart [7] = assay: Biodistribution in heart of Fischer 344 rat bearing rat 9L cells at 20 uCi, iv after 60 mins; type: ADME, organism-based; conditions: in vivo, 1 h; summary of the method: as §1
Heart [8] = assay: Biodistribution in heart of Fischer 344 rat bearing rat 9L cells at 20 uCi, iv after 120 mins; type: ADME, organism-based; conditions: in vivo, 2 h; summary of the method: as §1
Lung [9] = assay: Biodistribution in lung of Fischer 344 rat bearing rat 9L cells at 20 uCi, iv after 30 mins; type: ADME, organism-based; conditions: in vivo, 0.5 h; summary of the method: as §1
Lung [10] = assay: Biodistribution in lung of Fischer 344 rat bearing rat 9L cells at 20 uCi, iv after 60 mins; type: ADME, organism-based; conditions: in vivo, 1 h; summary of the method: as §1
Lung [11] = assay: Biodistribution in lung of Fischer 344 rat bearing rat 9L cells at 20 uCi, iv after 120 mins; type: ADME, organism-based; conditions: in vivo, 2 h; summary of the method: as §1
Liver [12] = assay: Biodistribution in liver of Fischer 344 rat bearing rat 9L cells at 20 uCi, iv after 30 mins; type: ADME, organism-based; conditions: in vivo, 0.5 h; summary of the method: as §1
Liver [13] = assay: Biodistribution in liver of Fischer 344 rat bearing rat 9L cells at 20 uCi, iv after 60 mins; type: ADME, organism-based; conditions: in vivo, 1 h; summary of the method: as §1
Liver [14] = assay: Biodistribution in liver of Fischer 344 rat bearing rat 9L cells at 20 uCi, iv after 120 mins; type: ADME, organism-based; conditions: in vivo, 2 h; summary of the method: as §1
Pancreas [15] = assay: Biodistribution in pancreas of Fischer 344 rat bearing rat 9L cells at 20 uCi, iv after 30 mins; type: ADME, organism-based; conditions: in vivo, 0.5 h; summary of the method: as §1
Pancreas [16] = assay: Biodistribution in pancreas of Fischer 344 rat bearing rat 9L cells at 20 uCi, iv after 60 mins; type: ADME, organism-based; conditions: in vivo, 1 h; summary of the method: as §1
Pancreas [17] = assay: Biodistribution in pancreas of Fischer 344 rat bearing rat 9L cells at 20 uCi, iv after 120 mins; type: ADME, organism-based; conditions: in vivo, 2 h; summary of the method: as §1
Spleen [18] = assay: Biodistribution in spleen of Fischer 344 rat bearing rat 9L cells at 20 uCi, iv after 30 mins; type: ADME, organism-based; conditions: in vivo, 0.5 h; summary of the method: as §1
Spleen [19] = assay: Biodistribution in spleen of Fischer 344 rat bearing rat 9L cells at 20 uCi, iv after 60 mins; type: ADME, organism-based; conditions: in vivo, 1 h; summary of the method: as §1
Spleen [20] = assay: Biodistribution in spleen of Fischer 344 rat bearing rat 9L cells at 20 uCi, iv after 120 mins; type: ADME, organism-based; conditions: in vivo, 2 h; summary of the method: as §1
Kidney [21] = assay: Biodistribution in kidney of Fischer 344 rat bearing rat 9L cells at 20 uCi, iv after 30 mins; type: ADME, organism-based; conditions: in vivo, 0.5 h; summary of the method: as §1
Kidney [22] = assay: Biodistribution in kidney of Fischer 344 rat bearing rat 9L cells at 20 uCi, iv after 60 mins; type: ADME, organism-based; conditions: in vivo, 1 h; summary of the method: as §1
Kidney [23] = assay: Biodistribution in kidney of Fischer 344 rat bearing rat 9L cells at 20 uCi, iv after 120 mins; type: ADME, organism-based; conditions: in vivo, 2 h; summary of the method: as §1
Muscle tissue [24] = assay: Biodistribution in muscle of Fischer 344 rat bearing rat 9L cells at 20 uCi, iv after 30 mins; type: ADME, organism-based; conditions: in vivo, 0.5 h; summary of the method: as §1
Muscle tissue [25] = assay: Biodistribution in muscle of Fischer 344 rat bearing rat 9L cells at 20 uCi, iv after 60 mins; type: ADME, organism-based; conditions: in vivo, 1 h; summary of the method: as §1
Muscle tissue [26] = assay: Biodistribution in muscle of Fischer 344 rat bearing rat 9L cells at 20 uCi, iv after 120 mins; type: ADME, organism-based; conditions: in vivo, 2 h; summary of the method: as §1
Bone [27] = assay: Biodistribution in bone of Fischer 344 rat bearing rat 9L cells at 20 uCi, iv after 30 mins; type: ADME, organism-based, Bone element; conditions: in vivo, 0.5 h; summary of the method: as §1
Bone [28] = assay: Biodistribution in bone of Fischer 344 rat bearing rat 9L cells at 20 uCi, iv after 60 mins; type: ADME, organism-based, Bone element; conditions: in vivo, 1 h; summary of the method: as §1
Bone [29] = assay: Biodistribution in bone of Fischer 344 rat bearing rat 9L cells at 20 uCi, iv after 120 mins; type: ADME, organism-based, Bone element; conditions: in vivo, 2 h; summary of the method: as §1
[30] = Biodistribution in testis of Fischer 344 rat bearing rat 9L cells at 20 uCi, iv after 30 mins; type: ADME, organism-based; conditions: in vivo, 0.5 h; summary of the method: as §1
[31] = Biodistribution in testis of Fischer 344 rat bearing rat 9L cells at 20 uCi, iv after 60 mins; type: ADME, organism-based; conditions: in vivo, 1 h; summary of the method: as §1
[32] = Biodistribution in testis of Fischer 344 rat bearing rat 9L cells at 20 uCi, iv after 120 mins; type: ADME, organism-based; conditions: in vivo, 2 h; summary of the method: as §1
[33] = rat, in vivo, iv, 1 h
[34] = rat, in vivo, iv, 1 h; remark: listed apart in the source
Brain = assay: Biodistribution in brain of Fischer 344 rat bearing rat 9L cells at 20 uCi, iv after 30 mins; conditions: in vivo, 0.5 h
[35] = Biodistribution in tumor of Fischer 344 rat bearing rat 9L cells at 20 uCi, iv after 30 mins; conditions: in vivo, 0.5 h
[36] = Ratio of drug level from tumor to brain of Fischer 344 rat bearing rat 9L cells at 20 uCi, iv after 60 mins; conditions: in vivo, 1 h

C[C@@](N)(C[18F])C(=O)O.Cl
Ratio [1]: 21.1
Ratio [2]: 27.7
Drug uptake (Blood [3]): 0.58 % ID/g
Drug uptake (Blood [4]): 0.4 % ID/g
Drug uptake (Blood [5]): 0.32 % ID/g
Drug uptake (Heart [6]): 0.43 % ID/g
Drug uptake (Heart [7]): 0.41 % ID/g
Drug uptake (Heart [8]): 0.34 % ID/g
Drug uptake (Lung [9]): 0.67 % ID/g
Drug uptake (Lung [10]): 0.47 % ID/g
Drug uptake (Lung [11]): 0.36 % ID/g
Drug uptake (Liver [12]): 0.61 % ID/g
Drug uptake (Liver [13]): 0.54 % ID/g
Drug uptake (Liver [14]): 0.42 % ID/g
Drug uptake (Pancreas [15]): 3.75 % ID/g
Drug uptake (Pancreas [16]): 3.91 % ID/g
Drug uptake (Pancreas [17]): 2.79 % ID/g
Drug uptake (Spleen [18]): 0.73 % ID/g
Drug uptake (Spleen [19]): 0.62 % ID/g
Drug uptake (Spleen [20]): 0.51 % ID/g
Drug uptake (Kidney [21]): 8.71 % ID/g
Drug uptake (Kidney [22]): 7.62 % ID/g
Drug uptake (Kidney [23]): 6.88 % ID/g
Drug uptake (Muscle tissue [24]): 0.47 % ID/g
Drug uptake (Muscle tissue [25]): 0.37 % ID/g
Drug uptake (Muscle tissue [26]): 0.36 % ID/g
Drug uptake (Bone [27]): 0.3 % ID/g
Drug uptake (Bone [28]): 0.3 % ID/g
Drug uptake (Bone [29]): 0.31 % ID/g
Drug uptake [30]: 0.19 % ID/g
Drug uptake [31]: 0.16 % ID/g
Drug uptake [32]: 0.17 % ID/g
Drug uptake [33]: 0.06 % ID/g
Drug uptake [34]: 1.82 % ID/g
Drug uptake (Brain): 0.07 % ID/g
Drug uptake [35]: 1.38 % ID/g
Ratio [36]: 30.9
